From ChEMBL document CHEMBL4312027, “Synthesis, characterization, and biological activity of a triphenylphosphonium-containing imidazolium salt against select bladder cancer cell lines” (Eur J Med Chem, 2020) come the findings set out here.

Test [1] deals with RT-112. In words: Mito-toxicity in mitochondria isolated from human RT112 cells assessed as increase in cytochrome C release at 100 uM incubated for 1 hr and measured after 1 to 4 hrs incubation in preservative buffer by Western blot analysis. In kind it is functional. On the technique in general: A western blot detects proteins with antibodies after separation by electrophoresis.

Test [2] relates to RT-112. Kind of test: Induction of mitochondrial membrane depolarization in human RT112 cells at 100 uM incubated for 1 hr and measured after 2 hrs recovery time by JC-1 staining based confocal microscopy. It counts as functional, cell-based. Put shortly:
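RT112 cells plated on glass-bottom dishes and incubated overnight. They were treated for 45 min, then JC-1 (final 10 μg/mL) was added to the medium for a further 15 min. Live cells were imaged by confocal microscopy (ex 485 nm; em 530 and 590 nm) every 15 min for 6 h. Red polarized versus green depolarized mitochondria were scored, with CCCP as positive control.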

Calls of active or inactive are those of the source. The rule behind the calls is not given here.

As for `N#CC(C#N)=NNc1cccc(Cl)c1`, the outcome in test [1] and in test [2] was Active.
